Experimental data reported in ChEMBL document CHEMBL4138104, “Indole carboxylic acid esters of melampomagnolide B are potent anticancer agents against both hematological and solid tumor cells” (Eur J Med Chem, 2017).
The source made the active and inactive calls. The calls are words filed in the database; no cut-off is given here.

How the values were obtained:
Type in all cases: functional
[1] = Potency index, ratio of melampomagnolide-B EC50 to compound EC50 for human M9-ENL1 cells
Method in brief: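 M9-ENL1 AML cells, derived by MLL-ENL transduction of human blood cells, were plated at 10^6 cells/mL in alpha-MEM with 5% human plasma, 20% FBS, SCF, IL-3, IL-7 and FLT3 ligand. Exposure was 24 h. Non-apoptotic (Annexin V/7-AAD double-negative) fraction was normalized to vehicle, in triplicate, to give EC50. PTL and MMB were run as reference controls.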

[2] = Cytotoxicity against human M9-ENL1 cells assessed as reduction in cell viability by trypan blue staining-based assay
Method in brief: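 M9-ENL1 AML cells (MLL-ENL-transduced human blood cells) plated at 10^6 cells/mL in alpha-MEM with 5% human plasma, 20% FBS, SCF, IL-3, IL-7 and FLT3. Drug diluted from DMSO stock into PBS, final DMSO ≤0.5%. After 24 h exposure, dead cells assessed by trypan blue and by flow cytometry (Annexin V/PI or Annexin V/7-AAD). Viability normalized to vehicle; EC50 from dose-response curves; triplicate.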

Rattus norvegicus = species on record: Rattus norvegicus; assay: Inhibition of colony formation of rat 9LSF cells at 5 to 20 uM after 48 hrs by colony formation assay
Method in brief: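 9L-SF cells were seeded in 60 mm dishes to reach 50% confluence (6.65×10^4 cells/cm²) after 24 h. They were treated 48 h with drug serially diluted from DMSO stock (max 0.05% DMSO), then rinsed, trypsinized, counted and seeded in triplicate flasks for colonies. Lethally irradiated (25 Gy) feeders kept density at 2,000 cells/cm². Survival was normalized to control plating efficiency, with three experiments.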

C=C1C(=O)O[C@@H]2[C@H]3O[C@]3(C)CC/C=C(/COC(=O)Cc3c(C)n(C(=O)c4ccc(Cl)cc4)c4ccc(OC)cc34)CC[C@@H]12
Ratio IC50 [1]: 2 - 20
EC50 [2]: 2700 nM

C=C1C(=O)O[C@H]2[C@H]1CC/C(CO)=C\CC[C@@]1(C)O[C@@H]21
inhibition (Rattus norvegicus): Active

C=C1C(=O)O[C@@H]2[C@H]3O[C@]3(C)CC/C=C(/COC(=O)c3ccc4[nH]ccc4c3)CC[C@@H]12
Ratio IC50 [1]: 2 - 20
EC50 [2]: 3000 nM

C=C1C(=O)O[C@@H]2[C@H]3O[C@]3(C)CC/C=C(/COC(=O)c3sc4ccccc4c3Cl)CC[C@@H]12
Ratio IC50 [1]: 2 - 20
EC50 [2]: 2100 nM

C=C1C(=O)O[C@@H]2[C@H]3O[C@]3(C)CC/C=C(/COC(=O)c3ccc4cc[nH]c4c3)CC[C@@H]12
Ratio IC50 [1]: 2 - 20
EC50 [2]: 2500 nM

C=C1C(=O)O[C@@H]2[C@H]3O[C@]3(C)CC/C=C(/COC(=O)Cc3c[nH]c4ccccc34)CC[C@@H]12
Ratio IC50 [1]: 2 - 20
EC50 [2]: 4000 nM

O=C(O)c1cc2ccccc2[nH]1
inhibition (Rattus norvegicus): Active
